Tests used:
Mus musculus [1] = experiment: Antiinflammatory activity in NIH mouse assessed as inhibition of TPA-induced mouse ear edema measured per ear administered to right ear relative to untreated control; type: functional, organism-based
In short: (§1)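 Male NIH mice, groups of 5-8, anaesthetized with Sedaphorte. Right ear got TPA 2.5 μg in 10 μL EtOH, split across both faces; left ear got EtOH only. 10 min later, test compound at 0.1 to 1.0 μmol in 20 μL Me₂CO-CH₂Cl₂ (1:1) was applied to the right ear; controls got vehicle only. Sacrificed at 4 h; a 7 mm plug was taken from each ear.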

Mus musculus [2] = experiment: Antiinflammatory activity in NIH mouse assessed as inhibition of TPA-induced mouse ear edema at 1 umol/ear administered to right ear relative to untreated control; type: functional; in short: as §1

| Structure (SMILES) | IC50 (Mus musculus [1]) [µmol/ear] | inhibition (INH) (Mus musculus [2]) [%] |
| --- | --- | --- |
| CCCCCCCCCCCC(=O)O[C@H]1[C@@H](O[C@]2(COC(C)=O)O[C@H](CO)[C@@H](O)[C@@H]2OC(=O)C(C)C)O[C@H](CO)[C@@H](O)[C@@H]1OC(=O)C(C)C | 0.26 |  |
| CCCCCCCCCCCC(=O)O[C@H]1[C@@H](O[C@]2(CO)O[C@H](CO)[C@@H](O)[C@@H]2OC(=O)C(C)C)O[C@H](CO)[C@@H](O)[C@@H]1OC(=O)C(C)C | 0.35 |  |
| CCCCCCCCCCCC(=O)O[C@H]1[C@@H](O[C@]2(COC(C)=O)O[C@H](CO)[C@@H](O)[C@@H]2O)O[C@H](CO)[C@@H](O)[C@@H]1OC(=O)C(C)C | 0.34 |  |
| CC(=O)O[C@H](C[C@H]1C(C)=CC[C@H]2C(C)(C)CCC[C@]12C)/C(C)=C/CO |  | 25.4 |
| CCCCCCCCCCCC(=O)O[C@H]1[C@@H](O[C@]2(CO)O[C@H](CO)[C@@H](O)[C@@H]2O)O[C@H](CO)[C@@H](O)[C@@H]1OC(=O)C(C)C | 0.24 |  |
| C=C1[C@H](OC(C)=O)C[C@H]2C(C)(C)CCC[C@]2(C)[C@H]1C[C@@H](OC(C)=O)/C(C)=C/COC(C)=O |  | 29.4 |
| CC1=CC[C@H]2C(C)(C)CCC[C@]2(C)[C@H]1C[C@@H](O)/C(C)=C/CO [PHYSACOZTOMATIN] | 0.49 | 65.8 |
| C=C1[C@H](O)C[C@H]2C(C)(C)CCC[C@]2(C)[C@H]1C[C@@H](O)/C(C)=C/CO [PHYSORDIN] | 0.63 | 64.3 |
